ChEMBL document CHEMBL2390927, “Design, synthesis and antimicrobial evaluation of novel benzimidazole type of Fluconazole analogues and their synergistic effects with Chloromycin, Norfloxacin and Fluconazole” (2013)
Converted amounts (≈) assume the structure as drawn.

Key:
Candida = assay: Antifungal activity against Candida mycoderma after 24 hrs by two-fold serial dilution method; format: functional
Summary of the method: (§1)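 Spore suspension in sterile distilled water from one-day-old cultures on Sabouraud agar, final 1–5 × 10³ spore mL⁻¹. Compound stocks diluted in sterile RPMI 1640 as two-fold serial dilutions in microdilution plates. MIC is the lowest concentration completely inhibiting growth. Growth monitored visually and spectrophotometrically, in triplicate.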

Candida albicans = assay: Antifungal activity against Candida albicans ATCC 76615 after 24 hrs by two-fold serial dilution method; format: functional; conditions: ATCC 76615, 24 h; summary of the method: as §1
Salmonella typhi = assay: Antibacterial activity against Bacillus typhi after 24 hrs by two-fold serial dilution method; format: functional, Salmonella enterica subsp. enterica serovar Typhi; conditions: Salmonella enterica
Summary of the method: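 Two-fold serial dilution in 96-well plates following NCCLS; compounds dissolved in DMSO as stocks, then diluted in Mueller-Hinton broth; bacterial suspension adjusted with sterile saline to 1 × 10⁵ CFU; MIC taken as lowest concentration completely inhibiting growth, monitored visually and spectrophotometrically; DMSO-plus-inoculum well as solvent control; triplicate.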

Pseudomonas aeruginosa = assay: Antibacterial activity against Pseudomonas aeruginosa ATCC 27853 after 24 hrs by two-fold serial dilution method; format: functional; conditions: ATCC 27853, 24 h
Summary of the method: (§2)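 MIC taken as the lowest concentration giving complete growth inhibition, by standard two-fold serial dilution in 96-well plates following NCCLS. Stocks in DMSO, diluted in Mueller–Hinton broth. Inoculum adjusted with sterile saline to 1 × 10⁵ CFU. DMSO with inoculum and no drug served as solvent control. Growth read visually and spectrophotometrically, in triplicate.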

Escherichia coli = assay: Antibacterial activity against Escherichia coli JM109 after 24 hrs by two-fold serial dilution method; format: functional; conditions: JM109, 24 h
Bacillus = assay: Antibacterial activity against Bacillus proteus ATCC 13315 after 24 hrs by two-fold serial dilution method; format: functional; conditions: ATCC 13315, 24 h; summary of the method: as §2
Micrococcus luteus = assay: Antibacterial activity against Micrococcus luteus ATCC 4698 after 24 hrs by two-fold serial dilution method; format: functional; conditions: ATCC 4698, 24 h; summary of the method: as §2
Bacillus subtilis = assay: Antibacterial activity against Bacillus subtilis ATCC 21216 after 24 hrs by two-fold serial dilution method; format: functional; conditions: ATCC 21216, 24 h; summary of the method: as §2
Staphylococcus aureus [1] = assay: Antibacterial activity against methicillin-resistant Staphylococcus aureus N315 after 24 hrs by two-fold serial dilution method; format: functional; conditions: N315, 24 h
Staphylococcus aureus [2] = assay: Antibacterial activity against Staphylococcus aureus ATCC 6538 after 24 hrs by two-fold serial dilution method; format: functional; conditions: ATCC 6538, 24 h
Aspergillus flavus = assay: Antifungal activity against Aspergillus flavus after 24 hrs by two-fold serial dilution method; format: functional; summary of the method: as §1
Cyberlindnera jadinii = assay: Antifungal activity against Candida utilis after 24 hrs by two-fold serial dilution method; format: functional; conditions: Williopsis jadinii; summary of the method: as §1
Saccharomyces cerevisiae = assay: Antifungal activity against Saccharomyces cerevisiae after 24 hrs by two-fold serial dilution method; format: functional; summary of the method: as §1

With `Fc1ccc(CN(Cc2nc3ccccc3[nH]2)c2ccc(Cl)cc2Cl)c(F)c1` the MIC (Candida) was 32 µg/mL (≈ 76.5 µM), the MIC (Candida albicans) was 32 µg/mL (≈ 76.5 µM) and the MIC (Salmonella typhi) was 32 µg/mL (≈ 76.5 µM). For the same compound, the MIC (Pseudomonas aeruginosa) was 128 µg/mL (≈ 306 µM), the MIC (Escherichia coli) was 64 µg/mL (≈ 153 µM) and the MIC (Bacillus) was 16 µg/mL (≈ 38.3 µM). It also gave an MIC (Micrococcus luteus) of 128 µg/mL (≈ 306 µM), an MIC (Bacillus subtilis) of 16 µg/mL (≈ 38.3 µM) and an MIC (Staphylococcus aureus [1]) of 64 µg/mL (≈ 153 µM). For the same compound, the MIC (Staphylococcus aureus [2]) was 64 µg/mL (≈ 153 µM), the MIC (Aspergillus flavus) was 64 µg/mL (≈ 153 µM) and the MIC (Cyberlindnera jadinii) was 64 µg/mL (≈ 153 µM). It also gave an MIC (Saccharomyces cerevisiae) of 32 µg/mL (≈ 76.5 µM).

Compound `FC(F)(F)c1cc(N(Cc2nc3ccccc3[nH]2)Cc2ccc(Cl)cc2Cl)cc(C(F)(F)F)c1` has an MIC (Candida) of 64 µg/mL (≈ 123 µM), an MIC (Candida albicans) of 64 µg/mL (≈ 123 µM) and an MIC (Salmonella typhi) of 64 µg/mL (≈ 123 µM). It also gave an MIC (Pseudomonas aeruginosa) of 128 µg/mL (≈ 247 µM), an MIC (Escherichia coli) of 64 µg/mL (≈ 123 µM) and an MIC (Bacillus) of 32 µg/mL (≈ 61.7 µM). It also gave an MIC (Micrococcus luteus) of 128 µg/mL (≈ 247 µM), an MIC (Bacillus subtilis) of 64 µg/mL (≈ 123 µM) and an MIC (Staphylococcus aureus [1]) of 64 µg/mL (≈ 123 µM). It also gave an MIC (Staphylococcus aureus [2]) of 64 µg/mL (≈ 123 µM), an MIC (Aspergillus flavus) of 64 µg/mL (≈ 123 µM) and an MIC (Cyberlindnera jadinii) of 64 µg/mL (≈ 123 µM). For the same compound, the MIC (Saccharomyces cerevisiae) was 32 µg/mL (≈ 61.7 µM).

With `Cc1cc(=O)oc2cc(OCCCCCCN(Cc3nc4ccccc4[nH]3)c3ccc(F)cc3)ccc12` the MIC (Candida) was 32 µg/mL (≈ 64.1 µM), the MIC (Candida albicans) was 16 µg/mL (≈ 32 µM) and the MIC (Salmonella typhi) was 64 µg/mL (≈ 128 µM). The MIC (Pseudomonas aeruginosa) was 16 µg/mL (≈ 32 µM), the MIC (Escherichia coli) was 128 µg/mL (≈ 256 µM) and the MIC (Bacillus) was 64 µg/mL (≈ 128 µM). For the same compound, the MIC (Micrococcus luteus) was 128 µg/mL (≈ 256 µM), the MIC (Bacillus subtilis) was 16 µg/mL (≈ 32 µM) and the MIC (Staphylococcus aureus [1]) was 128 µg/mL (≈ 256 µM). For the same compound, the MIC (Staphylococcus aureus [2]) was 32 µg/mL (≈ 64.1 µM), the MIC (Aspergillus flavus) was 32 µg/mL (≈ 64.1 µM) and the MIC (Cyberlindnera jadinii) was 16 µg/mL (≈ 32 µM). The MIC (Saccharomyces cerevisiae) was 32 µg/mL (≈ 64.1 µM).

Work on `CC(=O)c1cc2ccc(OCc3ccc(CN(Cc4nc5ccccc5[nH]4)c4ccc(C)cc4)cc3)cc2oc1=O` yielded an MIC (Candida) of 128 µg/mL (≈ 235 µM), an MIC (Candida albicans) of 64 µg/mL (≈ 118 µM) and an MIC (Salmonella typhi) of 128 µg/mL (≈ 235 µM). The MIC (Pseudomonas aeruginosa) was 128 µg/mL (≈ 235 µM), the MIC (Escherichia coli) was 128 µg/mL (≈ 235 µM) and the MIC (Bacillus) was 256 µg/mL (≈ 471 µM). For the same compound, the MIC (Micrococcus luteus) was 128 µg/mL (≈ 235 µM), the MIC (Bacillus subtilis) was 64 µg/mL (≈ 118 µM) and the MIC (Staphylococcus aureus [1]) was 64 µg/mL (≈ 118 µM). For the same compound, the MIC (Staphylococcus aureus [2]) was 128 µg/mL (≈ 235 µM), the MIC (Aspergillus flavus) was 64 µg/mL (≈ 118 µM) and the MIC (Cyberlindnera jadinii) was 64 µg/mL (≈ 118 µM). For the same compound, the MIC (Saccharomyces cerevisiae) was 32 µg/mL (≈ 58.9 µM).

`Fc1ccccc1N(CCCCn1c2ccccc2c2ccccc21)Cc1nc2ccccc2[nH]1` showed an MIC (Candida) of 64 µg/mL (≈ 138 µM), an MIC (Candida albicans) of 32 µg/mL (≈ 69.2 µM) and an MIC (Salmonella typhi) of 128 µg/mL (≈ 277 µM). The MIC (Pseudomonas aeruginosa) was 64 µg/mL (≈ 138 µM), the MIC (Escherichia coli) was 128 µg/mL (≈ 277 µM) and the MIC (Bacillus) was 64 µg/mL (≈ 138 µM). The MIC (Micrococcus luteus) was 128 µg/mL (≈ 277 µM), the MIC (Bacillus subtilis) was 64 µg/mL (≈ 138 µM) and the MIC (Staphylococcus aureus [1]) was 128 µg/mL (≈ 277 µM). For the same compound, the MIC (Staphylococcus aureus [2]) was 64 µg/mL (≈ 138 µM), the MIC (Aspergillus flavus) was 64 µg/mL (≈ 138 µM) and the MIC (Cyberlindnera jadinii) was 32 µg/mL (≈ 69.2 µM). The MIC (Saccharomyces cerevisiae) was 64 µg/mL (≈ 138 µM).

Work on `Cc1ccc(N(Cc2ccc(Cl)c(Cl)c2)Cc2nc3ccccc3[nH]2)cc1` yielded an MIC (Candida) of 128 µg/mL (≈ 323 µM), an MIC (Candida albicans) of 128 µg/mL (≈ 323 µM) and an MIC (Salmonella typhi) of 64 µg/mL (≈ 161 µM). The MIC (Pseudomonas aeruginosa) was 128 µg/mL (≈ 323 µM), the MIC (Escherichia coli) was 64 µg/mL (≈ 161 µM) and the MIC (Bacillus) was 128 µg/mL (≈ 323 µM). It also gave an MIC (Micrococcus luteus) of 64 µg/mL (≈ 161 µM), an MIC (Bacillus subtilis) of 128 µg/mL (≈ 323 µM) and an MIC (Staphylococcus aureus [1]) of 64 µg/mL (≈ 161 µM). It also gave an MIC (Staphylococcus aureus [2]) of 32 µg/mL (≈ 80.7 µM), an MIC (Aspergillus flavus) of 128 µg/mL (≈ 323 µM) and an MIC (Cyberlindnera jadinii) of 64 µg/mL (≈ 161 µM). For the same compound, the MIC (Saccharomyces cerevisiae) was 128 µg/mL (≈ 323 µM).

`Fc1ccc(N(Cc2nc3ccccc3[nH]2)Cc2ccc(Cl)cc2Cl)c(F)c1` was tested, and the MIC (Candida) was 64 µg/mL (≈ 153 µM), the MIC (Candida albicans) was 128 µg/mL (≈ 306 µM) and the MIC (Salmonella typhi) was 128 µg/mL (≈ 306 µM). For the same compound, the MIC (Pseudomonas aeruginosa) was 64 µg/mL (≈ 153 µM), the MIC (Escherichia coli) was 32 µg/mL (≈ 76.5 µM) and the MIC (Bacillus) was 32 µg/mL (≈ 76.5 µM). For the same compound, the MIC (Micrococcus luteus) was 64 µg/mL (≈ 153 µM), the MIC (Bacillus subtilis) was 64 µg/mL (≈ 153 µM) and the MIC (Staphylococcus aureus [1]) was 128 µg/mL (≈ 306 µM). For the same compound, the MIC (Staphylococcus aureus [2]) was 64 µg/mL (≈ 153 µM), the MIC (Aspergillus flavus) was 64 µg/mL (≈ 153 µM) and the MIC (Cyberlindnera jadinii) was 32 µg/mL (≈ 76.5 µM). It also gave an MIC (Saccharomyces cerevisiae) of 32 µg/mL (≈ 76.5 µM).

`CCCCCCCCN(Cc1nc2ccccc2[nH]1)c1ccc(C)cc1.Cl.Cl` gave an MIC (Candida) of 128 µg/mL, an MIC (Candida albicans) of 64 µg/mL and an MIC (Salmonella typhi) of 64 µg/mL. The MIC (Pseudomonas aeruginosa) was 128 µg/mL, the MIC (Escherichia coli) was 128 µg/mL and the MIC (Bacillus) was 64 µg/mL. For the same compound, the MIC (Micrococcus luteus) was 64 µg/mL, the MIC (Bacillus subtilis) was 128 µg/mL and the MIC (Staphylococcus aureus [1]) was 128 µg/mL. The MIC (Staphylococcus aureus [2]) was 64 µg/mL, the MIC (Aspergillus flavus) was 128 µg/mL and the MIC (Cyberlindnera jadinii) was 64 µg/mL. It also gave an MIC (Saccharomyces cerevisiae) of 64 µg/mL.

Compound `O=C(N[C@H](CO)[C@H](O)c1ccc([N+](=O)[O-])cc1)C(Cl)Cl` [CHLORAMPHENICOL] has an MIC (Salmonella typhi) of 32 µg/mL (≈ 99 µM), an MIC (Bacillus) of 32 µg/mL (≈ 99 µM) and an MIC (Micrococcus luteus) of 8 µg/mL (≈ 24.8 µM). The MIC (Bacillus subtilis) was 32 µg/mL (≈ 99 µM) and the MIC (Staphylococcus aureus [2]) was 8 µg/mL (≈ 24.8 µM).

For `OC(Cn1cncn1)(Cn1cncn1)c1ccc(F)cc1F` [FLUCONAZOLE], the MIC (Candida) was 4 µg/mL (≈ 13.1 µM), the MIC (Candida albicans) was 1 µg/mL (≈ 3.27 µM) and the MIC (Aspergillus flavus) was 256 µg/mL (≈ 836 µM). For the same compound, the MIC (Cyberlindnera jadinii) was 8 µg/mL (≈ 26.1 µM) and the MIC (Saccharomyces cerevisiae) was 16 µg/mL (≈ 52.2 µM).

With `CCn1cc(C(=O)O)c(=O)c2cc(F)c(N3CCNCC3)cc21` [NORFLOXACIN] the MIC (Salmonella typhi) was 1 µg/mL (≈ 3.13 µM), the MIC (Pseudomonas aeruginosa) was 1 µg/mL (≈ 3.13 µM) and the MIC (Escherichia coli) was 1 µg/mL (≈ 3.13 µM). For the same compound, the MIC (Bacillus) was 4 µg/mL (≈ 12.5 µM), the MIC (Micrococcus luteus) was 1 µg/mL (≈ 3.13 µM) and the MIC (Bacillus subtilis) was 2 µg/mL (≈ 6.26 µM). It also gave an MIC (Staphylococcus aureus [1]) of 1 µg/mL (≈ 3.13 µM) and an MIC (Staphylococcus aureus [2]) of 8 µg/mL (≈ 25.1 µM).
